This is one part of a sample in which hits are shown more often than they occur.
CHOP inhibitor = inhibitors of CHOP promoter induction, primary screen, cell-based, unfolded protein response, luciferase reporter; CHO-K1 CHOP-promoter luciferase, tunicamycin-induced, 15-18 h; inhibition, % at 10 µM; 220,000 compounds, 3.8% hits;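 active means compounds that reduced the stress-induced luciferase reporter signal by more than about 70% of percent inhibition, limit read from the data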
CHOP UPR activ = activators of apoptotic CHOP UPR arm, primary screen, cell-based, CHO-CHOP luciferase reporter, luminescence, uHTS; UPR activation; percent of tunicamycin response over DMSO baseline; activation, % at 10 µM; 330,000 compounds, 0.34% hits; AID 449763, 2010;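 active means at 10 µM dose, activation of 40% or more, normalized to positive control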
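Assay system: CHO-CHOP cells, stable luciferase reporter of PERK-eIF2a-CHOP signalling / Buffer or medium: F12 plus 10% serum / Compound dosing: one dose, 10 µM in 0.5% DMSO / Times: 6 h compound treatment, 37 °C / Technique: luciferase luminescence / Read-out: % reporter activation, DMSO baseline versus tunicamycin full activation / Benchmarks: tunicamycin and DMSO controls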
PvdQ inh = P. aeruginosa PvdQ acylase inhibitors, primary screen, biochemical, fluorescence, plate reader and imaging, single point. purified PvdQ acylase. 340,000 compounds, 0.063% hits. inhibition, % at 10 µM. PvdQ acylase [Pseudomonas aeruginosa LESB58]; in the data active means inhibition above about 30%, passing the limit was not always enough
XBP1 UPR activ = activators of adaptive XBP1 UPR arm, primary screen, cell-based, CHO-XBP1 luciferase reporter, luminescence, uHTS; IRE1-XBP1 UPR activation; percent of tunicamycin response, DMSO as zero; activation, % at 20 µM; 330,000 compounds, 0.33% hits;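 active means versus positive control, 20 µM dose yields 30% or more activation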
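Material: CHO-XBP1 cells stably carrying IRE1-XBP1-driven luciferase reporter | Medium: F12 with 10% serum | Compound dosing: 20 µM single concentration, DMSO 1% | Incubation: Overnight seeding at 37 °C, 6 h compound treatment at 37 °C | Detection: Steady-Glo luminescence read | Read-out basis: % activation of reporter signal versus tunicamycin and DMSO controls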
CHOP confirm = retest of CHOP induction inhibitors, confirmation, cell-based; CHO-CHOP promoter luciferase reporter, tunicamycin-induced, luminescence; 2,100 compounds, 45% hits; inhibition, % at 10 µM; shares compounds with CHOP inhibitor;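 active means mean of three repeat readings of reporter signal inhibition above a set limit, cut at about 70% in these data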
Hits are given with their value; 0 = inactive; - = no result shown.

SMILES | CHOP inhibitor | CHOP UPR activ | PvdQ inh | XBP1 UPR activ | CHOP confirm
COc1cc(C(=O)N2CCN(C3CCCCC3)CC2)cc(OC)c1OC | - | 0 | 0 | 0 | -
Cc1cc(N/N=C/c2ccc(O)cc2O)nc(-c2ccccc2O)n1 | 101.2 | - | 0 | - | 0
O=C(Nc1c2c(nn1-c1cccc(Cl)c1)CS(=O)(=O)C2)c1ccc2c(c1)OCO2 | - | 0 | 0 | 0 | -
CC(=O)c1ccc(OC(C)c2nc3ccccc3s2)cc1 (centres undefined) | - | 0 | 0 | 0 | -
O=c1[nH]c(Cc2cccs2)nc2scc(-c3ccc(Cl)cc3)c12 | 0 | 0 | 0 | 0 | -
Nc1nc(Cl)nc2c1ncn2[C@@H]1O[C@H](CO)[C@H](O)C1O (some centres undefined) | 0 | - | - | - | -
O=C1c2cc(Cl)ccc2-c2c(O)cc(Cl)cc21 | - | - | 0 | - | -
CC(C)(CNC(=O)CNC(=O)c1ccc(Cl)cc1Cl)N1CCOCC1 | - | 0 | 0 | 0 | -
NC(=O)CSc1nc2c(sc(=S)n2-c2ccccc2)c(=O)[nH]1 | - | 0 | 0 | 0 | -
COCCCNS(=O)(=O)c1ccc(SC)cc1 | 0 | 0 | 0 | 0 | -
CCn1c2ccccc2c2cc(NC(=O)CSc3nnc(-c4ccc(OC)cc4)n3N)ccc21 | 102 | 0 | 0 | 0 | 0
CC1=CC(C)(C)Nc2ccc(OC(=O)c3ccco3)cc21 | - | 0 | 0 | 0 | 0
Oc1ccc(/C=N/Nc2cc(N3CCCC3)nc(N3CCCC3)n2)cc1 | 109 | 0 | 0 | 0 | 0
CCc1ccccc1NC(=S)N1CCC(C(=O)c2ccc(F)cc2)CC1 | 0 | 0 | 0 | 0 | -
CN1/C(=C\C(=O)COC(=O)CNC(=O)c2ccc3ccccc3c2)C(C)(C)c2ccccc21 | 0 | 0 | 0 | 0 | -
O=C(c1ccccc1)c1coc2ccc(O)c(Cl)c12 | 0 | 0 | 0 | 0 | -
CCCCn1c(/N=C/c2c[nH]c3ccccc23)nc2ccccc21 | 111 | 0 | 0 | 0 | 117
O=C(NC(=S)NCCN1CCOCC1)c1ccccc1Br | 0 | 0 | 0 | 0 | -
COc1ccc(Cc2nc3ccccc3n2CC(=O)N/N=C/c2ccc(C)cc2O)cc1OC | 104 | 0 | 0 | 0 | 103
O=c1c(Cl)c(Cl)cnn1Cc1nnc(-c2ccccc2Br)o1 | 104 | 0 | 0 | 0 | 122
N#CC(c1ccccc1O)N1N=C(c2ccccc2)CC1c1ccccc1 (centres undefined) | 97 | 0 | 0 | 0 | 0
Cc1ccccc1N(C(=O)Cc1c[nH]c2ccccc12)C(C(=O)NC1CCCCC1)c1ccco1 (centres undefined) | 103 | 0 | 0 | 0 | 0
NC(=O)c1cc(-c2ccccc2)nc(N2CCOCC2)n1 | 0 | 0 | 0 | 0 | -
Cc1ccc(C(=O)N/C(=C\c2ccco2)C(=O)N2CCCCC2)cc1 | - | 0 | 0 | 0 | -
Cc1ccc(Nc2nc(Cl)c(C=O)s2)cc1Cl | 96 | 0 | 0 | 0 | 0
SMILES | CHOP inhibitor | CHOP UPR activ | PvdQ inh | XBP1 UPR activ | CHOP confirm
O=C(CSc1nnc(-c2cccnc2)n1CCN1CCCCC1)Nc1cccc(Cl)c1 | 0 | 0 | 0 | 0 | -
CC1(C)CC(=O)C(C2C3=C(CC(C)(C)CC3=O)Oc3ccccc32)C(=O)C1 (centres undefined) | 0 | 0 | 0 | 0 | -
COc1ccc(/C=C(\C#N)c2nc3ccccc3[nH]2)cc1O | - | 0 | 0 | 0 | -
O=C(OCn1ncc(Br)c(Br)c1=O)c1c(F)cccc1F | - | - | - | - | 125
O=C(N/N=C/c1ccc([N+](=O)[O-])o1)C1CCCC1 | - | 0 | 0 | 0 | -
Cc1onc(-c2c(Cl)cccc2Cl)c1C(=O)N=C(N)N1CCCC1 | 0 | 0 | 0 | 0 | -
Cc1ccc2nc(NC(=O)CSCC(=O)OCC(=O)c3ccc(Br)cc3)sc2c1 | 100 | 0 | 0 | 0 | 107
CNc1nnc(Sc2ncccc2[N+](=O)[O-])s1 | 0 | 0 | 0 | 0 | -
Cc1ccc(-c2nc(N)sc2-c2ccc(C)cc2)cc1 | 97 | - | 0 | - | 114
COc1ccc(NC(C)=O)cc1S(=O)(=O)Nc1ccc2c(c1)OCCO2 | 0 | 0 | 0 | 0 | -
Cc1ccc(NCc2n[nH]c(=S)n2Cc2ccccc2)cc1Cl | 100 | - | 0 | - | 0
CCOC(=O)C1CCCN(C(=O)C2COc3ccccc3O2)C1 (centres undefined) | - | - | 0 | - | -
CCC(=O)Nc1ccc(NC(=S)NC(=O)c2cc3ccccc3o2)cc1 | 0 | 0 | 0 | 0 | -
COc1ccc(C(=O)NNC(=O)c2ccccn2)cc1 | 104 | 0 | 0 | 0 | 124
CCOc1ccc(C(=O)C(CN2CCOCC2)c2ccccc2)cc1 (centres undefined) | 0 | - | 0 | - | -
O=C1C=CC(=O)N1c1ccc(OC(F)F)cc1 | 107 | - | 0 | - | 0
Cc1ccc(C)c(Nc2c([N+](=O)[O-])ccc3nonc23)c1 | - | 0 | 0 | 0 | -
CC(=O)C1=C(S(=O)(=O)c2ccc(C)cc2)CS(=O)(=O)C1 | 98 | 0 | 0 | 0 | 71
CCc1ccc(NSc2ccccc2[N+](=O)[O-])cc1 | 102 | 0 | 0 | 0 | 0
C[C@H](NC(=O)c1nc[nH]c1C(=O)N[C@@H](C)c1ccccc1)c1ccccc1 | - | 0 | 0 | 0 | -
O=C(Nc1nnc(CC2=CCCCC2)s1)Nc1ccccc1F | 98 | 0 | - | 0 | 0
CCOC(=O)c1cc(-c2cccs2)nc2c1c(C)nn2-c1ccccn1 | 99.0 | 0 | 0 | 0 | 100.0
NC(=O)CC(NC(=O)Cc1cccc2ccccc12)c1ccc(NCc2ccccc2)c([N+](=O)[O-])c1 (centres undefined) | 101 | 0 | 0 | 0 | 91
O=c1[nH]c(=O)n(C2CCCCCC2)c(O)c1C=NCc1ccc(F)cc1 | 106.8 | 0 | 0 | 0 | 0
CCCCn1c(/N=C/c2ccc3c(c2)OCO3)nc2ccccc21 | 98 | 0 | 0 | 0 | 0
SMILES | CHOP inhibitor | CHOP UPR activ | PvdQ inh | XBP1 UPR activ | CHOP confirm
FC(F)(F)c1cccc(Sc2nc(-c3ccccc3)nnc2C(F)(F)F)c1 | 108 | 0 | 0 | 0 | 109
O=C(COC(=O)COc1ccc(Cl)cc1)Nc1ccc(F)c([N+](=O)[O-])c1 | 0 | 0 | 0 | 0 | -
COc1ccc(NS(=O)(=O)c2ccc(O)c(NC(=O)c3cc4c(C)nn(-c5ccc(F)cc5)c4s3)c2)cc1 | 108 | 0 | 0 | 0 | 115
C[N+]1(CCC(=O)c2ccccc2)CCCCC1 | 97 | 0 | 0 | 0 | 0
NC(=O)c1cc(-c2ccccc2)nc(N2CCCCCC2)n1 | 103.0 | 0 | 0 | 0 | 107.6
O=C(CN1C(=O)S/C(=C\c2ccc(Cl)cc2)C1=O)NNC(=O)c1ccccc1O | 106 | - | 0 | - | 0
CCCCn1c(=O)[nH]c(=O)c2c1nc(-c1ccc(OCCC)c(OCC)c1)n2C | 101 | 0 | 0 | 0 | 91
C=C(C)C(=O)Nc1nnc(-c2ccccc2C)s1 | 0 | - | 0 | - | -

Source: PubChem (several laboratories)
